From PubChem BioAssay
Insulin prom act – TRM-6 insulin promoter activation. TRM-6 cells, insulin promoter eGFP reporter, imaging; plate-scaled: unstimulated 0, stimulated control 100. AID 1296. 130,000 tested, 0.81% active. activation, % at 2 µM;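 active means activation at 2 µM above a set limit, confirmed on inspection of the cell images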;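 further: share of cells whose green reporter signal exceeds an intensity cutoff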
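Material: Human fetal islet-derived TRM-6 cells with tamoxifen-inducible insulin promoter–eGFP reporter | Medium: Low-glucose (5.5 mM) medium with tamoxifen | Probe or stimulus: Tamoxifen inducer, 0.75 µM, in seeding medium | Schedule: Tamoxifen pre-incubation 15 h overnight, then compound exposure 48 h at 37 °C | Detection: High-content imaging of fixed cells with Hoechst nuclear stain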
Starred values were filed as active, the others as inactive. Only a selection was taken, and hits are over-represented in it overall.

SMILES	Insulin prom act
CCSc1nnc(C(N)Cc2ccccc2)o1 (centres undefined)	5.6
COc1c(C)cc(C(=O)C2CCCN(Cc3ccccn3)C2)cc1C (centres undefined)	319.0*
Cc1ccc(Cc2c(C)nc3nc(SCC(=O)N4CCC5(CC4)OCCO5)nn3c2C)cc1	125.0*
OC(c1ccccc1)(c1ccccc1)C1CCCN1 (centres undefined)	-27.1
CN1/C(=C\C=C\C2=[N+](C)c3ccc4ccccc4c3C2(C)C)C(C)(C)c2ccccc21	151.4*
O=C(CNS(=O)(=O)c1cccs1)N1CCC2(CC1)OCCO2	0.0
CC(=Nc1c(C)n(C)n(-c2ccccc2)c1=O)c1c(O)n(Cc2ccccc2)c(=O)[nH]c1=O	0.0
O=C(O)c1ccc(Cl)nc1	3.3
CCOC(=O)N1CCN(C(C)C(=O)c2c[nH]c3ccccc23)CC1 (centres undefined)	-8.3
O=C(NCc1ccc(C(=O)N2CCC3(CC2)OCCO3)cc1)c1cccc(Br)c1	226.7*
CCSP1(=S)N=C(N2CCOCC2)C(C#N)=C2CCCN21 (centres undefined)	-9.1
CCC(C(=O)N1CCC2(CC1)OCCO2)c1ccccc1 (centres undefined)	-6.7
CSc1ccc(C(=O)C2CCCN(Cc3cc4ccccc4[nH]3)C2)cc1 (centres undefined)	-5.6
O=C(CN1CC(c2ccccc2)CC1=O)Nc1ccc(F)cc1 (centres undefined)	-37.5
O=C(Cc1ccccc1)N1CCN(CC2CC=CCC2)CC1 (centres undefined)	-5.6
Cc1cc2ccccc2c(=O)n1CC(=O)NCC(=O)N1CCC2(CC1)OCCO2	-6.7
Cc1ccc(CS(=O)(=O)CCC(=O)N2CCC3(CC2)OCCO3)cc1	8.6
Clc1ccccc1Nc1ncnc(-n2cccc2)n1	6.7
O=C1NC(=O)C(CCc2ccncc2)(Cc2ccc([N+](=O)[O-])cc2)C(=O)N1	6.7
Cc1c(N=Cc2c(O)n(CCc3ccc(F)cc3)c(=O)[nH]c2=O)c(=O)n(-c2ccccc2)n1C	400.0*
CCCCN1C(=O)NC(=O)/C(=C/c2cnc(SC)nc2)C1=O	2.3
Cc1cccc(-n2c(O)c(C=NCCCN3CCOCC3)c(=O)[nH]c2=O)c1C	2.7
O=c1[nH]c(CN2CCNCC2)nc2ccccc12	-2.8
Cc1ccc(S(=O)(=O)NC(Cc2cnc[nH]2)C(=O)O)cc1 (centres undefined)	9.8
Cc1ccc2c(c1)N(CCC(=O)N1CCC3(CC1)OCCO3)C(=O)CO2	7.7
SMILES	Insulin prom act
CC(C)C[C@H](NC(=O)[C@@H]1CCCN1C(=O)[C@@H](N)Cc1ccc(O)cc1)C(=O)NCC(N)=O	0.0
CSc1ncc(Cl)c(C(=O)O)n1 (tested in a mixture with another compound)	-6.7
O=C(CCC(=O)N1CCC2(CC1)OCCO2)Nc1nnc(C(F)(F)F)s1	-71.4
Cc1ccccc1-n1c(-c2ccco2)nc2ccccc2c1=O	-80.0
Cc1ccc(S(=O)(=O)CC(C)(O)C(=O)Nc2cccc(C(F)(F)F)c2)cc1 (centres undefined)	212.5*
CCCCOC(=O)C1=C(N)OC2=C(C(=O)CCC2)[C@]12C(=O)N(C)c1ccccc12	3.6
O=[N+]([O-])[N-][n+]1cnn(Cc2ccc(Cl)cc2)c1	141.2*
CCN1CCN(c2ccc(NC(=O)C(C)C)cc2Cl)CC1	5.6
CCN1CC2(COC(=O)c3ccccc3N)CCC(OC)C34C5CC6C(OC)CC(O)(C5C6OC)C(O)(C(OC)C23)C14 (centres undefined)	6.7
CCP(=S)(CC)c1ccc(N(C)C)cc1	396.3*
CC1CCC/C=C/C2CC(O)CC2C(O)/C=C/C(=O)O1 (centres undefined)	227.6*
CCN1CCN(Cc2cc(Br)cc(Br)c2O)CC1	-2.9
O=C(c1ccc2c(c1)OCO2)C1CCCN(Cc2ccccn2)C1 (centres undefined)	-6.7
CNC(=O)OCCc1nccn1C	-7.9
CCOC(=O)c1ccc(N=Cc2c(O)n(-c3ccccc3F)c(=S)[nH]c2=O)cc1	-2.7
COC(=NC1CCCC1)C(O)c1c[nH]c2ccccc12 (centres undefined)	666.7*
CCN(CC)c1ccc(/C=N/c2sc3c(c2C#N)C2CCN3CC2)c(O)c1	284.6*
C[N+]12CCC(CC1)C(C(O)(c1ccccc1)c1cccs1)C2 (centres undefined)	0.0
Cc1sc(-n2c(C)cc(C=C3C(=O)NC(=O)NC3=O)c2C)c(C#N)c1C	-6.7
CCN(CC)c1ccc(N=Cc2c(O)n(-c3cc(OC)ccc3OC)c(=O)[nH]c2=O)cc1	650.0*
Nc1ccc(Cl)cc1C(=O)c1ccccc1Cl	433.3*
CCOC(=O)[C@]1(C#N)[C@@H]2C=CC(C(C)=O)=CN2[C@@H](C(N)=O)[C@@H]1c1ccsc1	18.6
CC(=O)c1cccc(OCC(O)CN2CC=C(c3ccccc3)CC2)c1 (centres undefined)	0.0
Clc1ccc2c(c1)C(c1ccccc1Cl)=NCc1nnc(Br)n1-2	190.5
O=C1NC(=O)N(c2ccc(Cl)cc2)C(=O)/C1=C\c1ccc(Sc2nc3ccccc3[nH]2)o1	7.4
SMILES	Insulin prom act
O=c1[nH]c(=O)n(-c2cccc(Cl)c2)c(O)c1C=NCCN1CCCCC1	0.0
CN1CCN(c2c(N)c(=O)oc3ccccc23)CC1	-6.5
CN1/C(=C\C=C2C(=O)NC(=O)NC2=O)C(C)(C)c2ccccc21	0.0
c1ccc(C2CC3CC(c4ccco4)N2O3)cc1 (centres undefined)	-5.4
CCC1CCCCN1P(=O)(c1ccc(C)o1)C(C)(C)C (centres undefined)	-7.1
O=C(COc1ccc(Cl)cc1)N1CCN(Cc2ccc([N+](=O)[O-])cc2)CC1	9.1
CC1CCC[C@H](O)CCCCCc2cc(O)cc(O)c2C(=O)O1 (some centres undefined)	147.6
O=c1[nH]c(=O)n(-c2ccc(Cl)cc2)c(O)c1C=Nc1ccc(S(=O)(=O)Nc2nccs2)cc1	-2.0
COc1ccc(N=Cc2c(O)n(-c3ccc(C)cc3)c(=O)[nH]c2=O)cc1	-83.3
C=CCn1c(O)c(C(C)=NCCN2CCCCC2)c(=O)[nH]c1=O	9.4
CN1CCC(C)(O)C2CCCCC21 (centres undefined)	-6.7
Cc1ccc(CN2C(=O)CN=C(c3ccccc3)c3ccccc32)cc1	0.0
CN1C(=O)N(C)C(=O)C2(Cc3c(ccc4ccccc34)N(C)C2)C1=O	129.4*
CC(C)NS(=O)(=O)c1ccc(OCC(=O)N2CCN(Cc3ccc4c(c3)OCO4)CC2)c(Cl)c1	7.1
O=C(c1cc(-c2ccccc2)on1)N1CCC2(CC1)OCCO2	0.0
C=CCn1c(O)c(C(CC)=Nc2ccccc2NC(C)=O)c(=O)[nH]c1=O	295.2
CN(C)CCCN=Cc1c(O)n(CCc2ccccc2)c(=O)[nH]c1=O	-6.7
O=C(O)C1C2CCC(O2)C1C(=O)NC1CCCCC1 (centres undefined)	-3.3
COC(=O)CC1NC2CCCCC2NC1=O (centres undefined)	346.5
Cc1ccc(Cn2nc(C)c(C=O)c2Cl)cc1	-9.5
